Experimental data from ChEMBL document CHEMBL1949601, “γ-Carbolines: a novel class of cannabinoid agonists with high aqueous solubility and restricted CNS penetration” (Bioorg Med Chem Lett, 2012).
In brackets after ≈: the same amount, converted by molar mass.

Legend:
Cannabinoid receptor 1 [1] = molecular target: T1, Cannabinoid receptor 1 (Homo sapiens, UniProt P21554); test: Displacement of [3H]-CP55,940 from human CB1 receptor expressed in HEK293 cells; type: cell-based
Cannabinoid receptor 1 [2] = molecular target: T1, Cannabinoid receptor 1; test: Agonist activity at human CB1 receptor expressed in HEK293 EBNA cells by [35S]GTPgamma binding assay; type: functional, cell-based
Cannabinoid receptor 2 = Cannabinoid receptor 2 (Homo sapiens, UniProt P34972); test: Binding affinity to human CB2 receptor
Cannabinoid receptor 1 [3] = molecular target: Cannabinoid receptor 1 (Rattus norvegicus, UniProt P20272); test: Agonist activity at CB1 receptor in rat brain tissue; type: functional, tissue-based
[4] = molecular target: Cannabinoid receptor 1 (Rattus norvegicus) (UniProt P20272); test: Agonist activity at CB1 receptor in rat brain tissue relative to control; type: functional, tissue-based
[5] = Aqueous solubility of the compound at pH 7.4; type: physicochemical
[6] = Apparent permeability across human Caco2 cells; type: ADME, cell-based; details: Caco-2
[7] = Ratio of drug uptake in brain to plasma of Sprague-Dawley rat at 1 mg/kg, sc; type: ADME, organism-based; set-up: dose 1 mg/kg, route subcutaneous; details: read-out: BPR
[8] = Metabolic stability in human liver microsomes; type: ADME, Microsome; details: read-out: Stability
[9] = Metabolic stability in rat liver microsomes; type: ADME, Microsome; details: read-out: Stability
[10] = molecular target: Voltage-gated inwardly rectifying potassium channel KCNH2 (Homo sapiens, UniProt Q12809); test: Inhibition of human Erg by voltage ion flux electrophysiological assay
[11] = Dissociation constant, pKa of the compound; type: physicochemical
Cannabinoid receptor 1 [12] = molecular target: T1, Cannabinoid receptor 1; test: Partial agonist activity at human CB1 receptor expressed in HEK293 EBNA cells by [35S]GTPgamma binding assay; type: functional, cell-based
How it was run: (§1)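 Membranes from HEK293 EBNA cells stably transfected with cloned human CB1; agonism read out as [35S]GTPγS binding, EC50 determined; Emax expressed relative to Win55,212-2 as reference agonist. Mean of at least 2 independent measurements.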

Cannabinoid receptor 1 [13] = molecular target: T1, Cannabinoid receptor 1; test: Partial agonist activity at human CB1 receptor expressed in HEK293 EBNA cells by [35S]GTPgamma binding assay relative to Win55,212-2; type: functional, cell-based; how it was run: as §1

Chain of Cannabinoid receptor 2 (P34972 whole entry): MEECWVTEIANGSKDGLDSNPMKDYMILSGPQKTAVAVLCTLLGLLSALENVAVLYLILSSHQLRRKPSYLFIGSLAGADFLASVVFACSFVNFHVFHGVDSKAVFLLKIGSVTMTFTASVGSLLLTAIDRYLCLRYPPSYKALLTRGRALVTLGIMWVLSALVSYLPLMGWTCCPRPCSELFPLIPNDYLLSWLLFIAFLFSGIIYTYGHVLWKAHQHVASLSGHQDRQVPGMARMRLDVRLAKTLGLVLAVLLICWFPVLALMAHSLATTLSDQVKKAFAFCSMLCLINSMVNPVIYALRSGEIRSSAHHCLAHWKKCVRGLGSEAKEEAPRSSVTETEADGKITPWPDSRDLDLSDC
T1 sequence (P21554 whole entry): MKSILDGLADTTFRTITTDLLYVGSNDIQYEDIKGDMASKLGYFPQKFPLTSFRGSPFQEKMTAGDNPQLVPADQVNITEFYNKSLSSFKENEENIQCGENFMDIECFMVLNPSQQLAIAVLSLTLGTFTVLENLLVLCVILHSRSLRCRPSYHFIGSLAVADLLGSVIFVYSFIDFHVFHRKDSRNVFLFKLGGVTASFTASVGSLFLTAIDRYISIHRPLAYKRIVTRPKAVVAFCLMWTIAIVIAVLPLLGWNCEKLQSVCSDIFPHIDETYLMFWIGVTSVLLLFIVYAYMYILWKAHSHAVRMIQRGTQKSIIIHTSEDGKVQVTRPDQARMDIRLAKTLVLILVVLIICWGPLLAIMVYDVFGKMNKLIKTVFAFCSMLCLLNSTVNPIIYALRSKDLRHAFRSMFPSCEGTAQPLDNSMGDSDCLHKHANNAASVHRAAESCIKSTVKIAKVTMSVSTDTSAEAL
Chain of Voltage-gated inwardly rectifying potassium channel KCNH2 (Q12809 whole entry): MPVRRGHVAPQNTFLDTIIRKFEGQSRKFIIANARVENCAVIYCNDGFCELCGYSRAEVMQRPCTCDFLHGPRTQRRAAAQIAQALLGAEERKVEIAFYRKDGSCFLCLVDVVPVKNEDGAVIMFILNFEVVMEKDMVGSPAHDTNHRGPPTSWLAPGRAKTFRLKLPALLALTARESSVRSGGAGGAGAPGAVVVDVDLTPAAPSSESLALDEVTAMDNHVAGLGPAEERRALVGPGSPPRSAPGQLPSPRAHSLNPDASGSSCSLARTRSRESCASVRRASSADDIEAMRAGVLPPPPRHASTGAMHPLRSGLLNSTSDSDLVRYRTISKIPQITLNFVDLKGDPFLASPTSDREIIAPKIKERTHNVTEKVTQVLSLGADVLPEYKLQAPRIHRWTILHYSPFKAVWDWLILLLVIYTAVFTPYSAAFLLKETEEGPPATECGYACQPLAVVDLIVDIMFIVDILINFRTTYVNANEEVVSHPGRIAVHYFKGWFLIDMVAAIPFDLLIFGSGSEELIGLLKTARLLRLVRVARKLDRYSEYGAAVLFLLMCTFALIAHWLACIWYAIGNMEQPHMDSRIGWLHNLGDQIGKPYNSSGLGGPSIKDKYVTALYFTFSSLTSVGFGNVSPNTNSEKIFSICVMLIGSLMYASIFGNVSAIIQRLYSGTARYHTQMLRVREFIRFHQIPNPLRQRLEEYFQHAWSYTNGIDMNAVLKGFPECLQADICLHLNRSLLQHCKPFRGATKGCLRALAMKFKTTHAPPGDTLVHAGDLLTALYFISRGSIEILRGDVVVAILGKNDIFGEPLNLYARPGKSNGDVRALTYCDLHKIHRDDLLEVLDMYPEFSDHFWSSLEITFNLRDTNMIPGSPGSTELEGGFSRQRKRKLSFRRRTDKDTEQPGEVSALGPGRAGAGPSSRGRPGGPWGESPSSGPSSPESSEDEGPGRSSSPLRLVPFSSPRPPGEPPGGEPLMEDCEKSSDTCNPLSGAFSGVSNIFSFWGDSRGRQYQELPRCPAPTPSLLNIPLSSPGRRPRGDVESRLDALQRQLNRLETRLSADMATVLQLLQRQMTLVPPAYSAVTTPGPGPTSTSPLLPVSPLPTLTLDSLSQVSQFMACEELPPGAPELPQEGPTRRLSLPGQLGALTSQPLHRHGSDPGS
Chain of Cannabinoid receptor 1 (Rattus norvegicus) (P20272 whole entry): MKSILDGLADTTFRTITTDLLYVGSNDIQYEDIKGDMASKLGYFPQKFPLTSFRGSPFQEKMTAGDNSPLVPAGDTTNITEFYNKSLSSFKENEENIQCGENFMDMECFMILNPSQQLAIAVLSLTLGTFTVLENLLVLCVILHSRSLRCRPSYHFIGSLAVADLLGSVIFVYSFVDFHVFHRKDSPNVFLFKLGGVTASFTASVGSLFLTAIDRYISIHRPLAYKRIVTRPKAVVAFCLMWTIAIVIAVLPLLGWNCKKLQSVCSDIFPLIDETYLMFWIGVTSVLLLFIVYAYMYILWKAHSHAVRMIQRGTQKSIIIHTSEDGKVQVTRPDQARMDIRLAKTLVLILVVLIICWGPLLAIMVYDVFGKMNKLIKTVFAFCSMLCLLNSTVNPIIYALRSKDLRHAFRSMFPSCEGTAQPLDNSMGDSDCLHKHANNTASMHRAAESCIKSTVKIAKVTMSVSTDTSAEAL
Chain of Cannabinoid receptor 1 (Rattus norvegicus, UniProt P20272) (P20272 whole entry): as above

Row | SMILES | Ki (Cannabinoid receptor 1 [1]) [nM] | EC50 (Cannabinoid receptor 1 [2]) [nM] | further results
1 | C=CCn1c2c(c3cc(C(=O)N4CCC(C)CC4)ccc31)CN(CC1CC1)CC2 | 143 | 768 | Ki (Cannabinoid receptor 2): 14 nM; EC50 (Cannabinoid receptor 1 [3]): 1440 nM; Emax [4]: 47%; solubility [5]: 3300 µg/mL (≈ 8430 µM); Papp [6]: 3 ×10⁻⁶ cm/s; Kp [7]: 0.74; microsomal CLint [8]: 66 µL/min/mg; microsomal CLint [9]: > 300 µL/min/mg
2 | CCn1c2c(c3cc(C(=O)N4CCC(C)CC4)ccc31)CN(C1CCCC1)CC2 | 34 | 63 | 
3 | CCS(=O)(=O)n1c2c(c3cc(C(=O)N4CCC(C)CC4)ccc31)CN(C1CCCC1)CC2 | 17 | 11 | 
4 | CC1CCN(C(=O)c2ccc3c(c2)c2c(n3S(C)(=O)=O)CCN(C3CCOCC3)C2)CC1 | 239 | 473 | 
5 | CCS(=O)(=O)n1c2c(c3cc(C(=O)N4CCC(C)CC4)ccc31)CN(C1CCOC1)CC2 (stereo not given) | 197 |  | IC50 [10]: 25000 nM; pKa [11]: 5.9
6 | CCNS(=O)(=O)n1c2c(c3cc(C(=O)N4CCC(C)CC4)ccc31)CN(C1CCOCC1)CC2 | 424 |  | 
7 | CCOc1ccc(Cn2c3c(c4cc(C(=O)N5CCC(C)CC5)ccc42)CN(C2CCOCC2)CC3)cc1 | 51 | 53 | 
8 | CCCS(=O)(=O)n1c2c(c3cc(C(=O)N4CCC(C)CC4)ccc31)CN(C1CCOCC1)CC2 | 115 | 129 | IC50 [10]: 2000 nM; pKa [11]: 7.3
9 | C=CCn1c2c(c3cc(C(=O)N4CCC(C)CC4)ccc31)CN(Cc1ccncc1)CC2 |  | 1360 | microsomal CLint [8]: > 300 µL/min/mg
10 | CCCCCc1cc(O)c2c(c1)OC(C)(C)[C@@H]1CCC(C)=C[C@@H]21 [DRONABINOL] |  |  | solubility [5]: < 10 µg/mL; Kp [7]: 1
11 | C=CCn1c2c(c3cc(C(=O)N4CCC(C)CC4)ccc31)CN(Cc1cccnc1)CC2 |  | > 14000 | microsomal CLint [8]: > 300 µL/min/mg
12 | C=CCn1c2c(c3cc(C(=O)N4CCC(C)CC4)ccc31)CN(C1CCOCC1)CC2 |  | 60 | microsomal CLint [8]: 42 µL/min/mg
13 | CCOc1ccc(Cc2nc3cc(N(C)S(=O)(=O)c4cccs4)ccc3n2CC2CCCCC2)nc1 | 3 | 6 | Ki (Cannabinoid receptor 2): 0.56 nM; solubility [5]: < 10 µg/mL; Papp [6]: 0.6 ×10⁻⁶ cm/s; Kp [7]: 0.07; microsomal CLint [8]: > 300 µL/min/mg; microsomal CLint [9]: > 300 µL/min/mg
14 | CC1CCN(C(=O)c2ccc3c(c2)c2c(n3S(=O)(=O)c3ccccc3)CCN(C3CCOCC3)C2)CC1 | 31 | 59 | 
15 | CCCn1c2c(c3cc(C(=O)N4CCC(C)CC4)ccc31)CN(C1CCCC1)CC2 | 15 | 45 | 
16 | C=CCn1c2c(c3cc(C(=O)N4CCC(C)CC4)ccc31)CN(CC1CCCC1)CC2 |  | 115 | microsomal CLint [8]: > 300 µL/min/mg
17 | CC1CCN(C(=O)c2ccc3c(c2)c2c(n3C)CCN(C3CCOCC3)C2)CC1 | 76 |  | IC50 [10]: 2600 nM
18 | CCCC(=O)n1c2c(c3cc(C(=O)N4CCC(C)CC4)ccc31)CN(C1CCOCC1)CC2 | 102 |  | EC50 (Cannabinoid receptor 1 [12]): 117 nM; Emax (Cannabinoid receptor 1 [13]): 17%
19 | C=CCn1c2c(c3cc(C(=O)N4CCC(C)CC4)ccc31)CN(Cc1ccccc1)CC2 |  | 103 | microsomal CLint [8]: > 300 µL/min/mg

Row | SMILES | Ki (Cannabinoid receptor 1 [1]) [nM] | EC50 (Cannabinoid receptor 1 [2]) [nM] | further results
20 | CCCn1c2c(c3cc(C(=O)N4CCC(C)CC4)ccc31)CN(C1CCOCC1)CC2 | 58 | 103 | 
21 | CC1CCN(C(=O)c2ccc3c(c2)c2c(n3S(=O)(=O)n3ccnc3)CCN(C3CCOCC3)C2)CC1 | 592 |  | 
22 | CC1CCN(C(=O)c2ccc3c(c2)c2c(n3S(C)(=O)=O)CCN(C3CCCC3)C2)CC1 | 36 | 50 | 
23 | C=CCn1c2c(c3cc(C(=O)N4CCC(C)CC4)ccc31)CN(C1CCCCC1)CC2 | 56 | 60 | microsomal CLint [8]: 135 µL/min/mg
24 | C=CCn1c2c(c3cc(C(=O)N4CCC(C)CC4)ccc31)CN(C1CCCC1)CC2 | 9 | 33 | microsomal CLint [8]: 93 µL/min/mg
25 | C=CCn1c2c(c3cc(C(=O)N4CCC(C)CC4)ccc31)CN(Cc1ccccn1)CC2 |  | 5420 | 
26 | CC1CCN(C(=O)c2ccc3c(c2)c2c(n3S(=O)(=O)C(C)C)CCN(C3CCOCC3)C2)CC1 | 170 | 150 | 
27 | CCCS(=O)(=O)n1c2c(c3cc(C(=O)N4CCC(C)CC4)ccc31)CN(C1CCCC1)CC2 | 22 | 22 | 
28 | CCCS(=O)(=O)n1c2c(c3cc(C(=O)N4CCC(C)CC4)ccc31)CN(C1CCOC1)CC2 (stereo not given) | 320 |  | pKa [11]: 5.8
29 | CC1CCN(C(=O)c2ccc3c(c2)c2c(n3C)CCN(C3CCCC3)C2)CC1 | 32 | 77 | 
30 | C=CCn1c2c(c3cc(C(=O)N4CCC(C)CC4)ccc31)CN(C1CCSC1)CC2 (stereo not given) |  | 5 | microsomal CLint [8]: > 300 µL/min/mg
31 | CC1CCN(C(=O)c2ccc3c(c2)c2c(n3C(=O)N(C)C)CCN(C3CCOCC3)C2)CC1 | 2380 |  | 
32 | CC1CCN(C(=O)c2ccc3c(c2)c2c(n3S(=O)(=O)N(C)C)CCN(C3CCCC3)C2)CC1 | 22 | 26 | 
33 | CC1CCN(C(=O)c2ccc3c(c2)c2c(n3S(=O)(=O)N(C)C)CCN(C3CCOCC3)C2)CC1 | 110 | 71 | 
34 | CCCCCCC(C)(C)c1cc(O)c2c(c1)OC(C)(C)[C@@H]1CC=C(C(=O)O)C[C@@H]21 [LENABASUM] |  |  | Kp [7]: 0.3
35 | CC1CCN(C(=O)c2ccc3[nH]c4c(c3c2)CN(C2CCCC2)CC4)CC1 | 264 | 4250 | 
36 | Cn1c2c(c3cc(C(=O)N4CCCCC4)ccc31)CN(C1CCOCC1)CC2 | 226 |  | IC50 [10]: 18000 nM
37 | CCCCCOc1ccc(C(=O)c2cccc3ccccc23)c2ccccc12 |  |  | Ki (Cannabinoid receptor 2): 19 nM; solubility [5]: < 10 µg/mL; Kp [7]: 0.04
